# Active and inactive are the calls of the source. Unless noted, no stated cut-off is given here; in the data, active means inhibition above about 30%; inactive means the rest.
# Assays:
# [1] = reducers of endogenous Her2 protein level, primary screen, SKBR3 breast tumor cells, AlphaScreen, ATP viability (AID 461;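 active means Her2 level under about 52% in both replicate screens, with viability over 70% of control, limit read from the data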;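 on Her2 level: lower value means less Her2 protein in the cells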;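 on viability: percent of carrier control wells set as 100% viability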); conditions: 18-24 h, measured here: SKBR3 viability, ATP luminescence, at 10 µM
# [2] = target: Receptor tyrosine-protein kinase erbB-2 (Homo sapiens) (UniProt P04626); assay: as above; conditions: 18-24 h, at 10 µM, stronger effect = lower value
# [3] = SK-BR-3 cell growth inhibitors, pilot screen, 24 h, human (AID 572;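 active means viability at or below 10% of carrier control in both of two separate runs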;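 further: compound exposure lasted between 18 and 24 h rather than exactly 24 h; 100% = carrier-treated control wells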); conditions: SK-BR-3 viability, CellTiter-Glo luminescence, at 10 µM, stronger effect = lower value
# [4] = HUVEC growth inhibition – cell-based, human, primary screen (AID 575;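 active means viability at or below 30% in both replicate assays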;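 further: 100% = median of untreated cell wells with 0.1% DMSO on each plate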); conditions: HUVEC proliferation, CellTiter-Glo luminescence, 72 h; at 10 µM; stronger effect = lower value
# Method in brief: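 Timing: 72 h treatment at 37 °C; material: HUVEC primary cells; technique: CellTiter-Glo luminescence measuring cellular ATP; controls: vehicle and MePR control wells; measure: percent of median DMSO-control luminescence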
# [5] = growth inhibitors of H69AR lung tumor, primary screen, human, duplicate replicates (AID 580;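 active means viability at or under a set limit in both replicates, limit being median viability minus 3 SD, cut at about 48% in these data, passing the limit was not always enough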;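 further: 100% = mean luminescence of untreated wells and 0% = no signal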); conditions: H69AR lung tumor cells viability, ATP luminescence, 72 h; at 10 µM; stronger effect = lower value
# [6] = reversal of MRP1-mediated doxorubicin resistance, pilot screen, H69AR cells, doxorubicin co-treatment (AID 601;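 active means viability loss from added drug above about 55%, and viability with drug at most 40%, in both replicates, limit read from the data, passing the limit was not always enough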); conditions: CellTiter-Glo, 72 h, at 10 µM; for differential viability (reversal): stronger effect = higher value
# [7] = 384-well plate pilot, post-Golgi transport modulator project, inhibition of yeast transport mutant growth (AID 636; in the data active means inhibition above about 31%); conditions: absorbance 615 nm, about 18 h, stronger effect = higher value
# [8] = growth suppression of yeast trafficking mutant, preliminary HTS, modulators of trafficking downstream of Golgi apparatus project, 1536-format plate, OD 615 nm (AID 637); conditions: yeast transport mutant growth, absorbance 615 nm, 18 h; stronger effect = higher value
# [9] = H69AR cells + 2 uM doxorubicin, measured here: viability with 2 uM doxorubicin, stronger effect = lower value
# [10] = H69AR cells, compound alone cytotoxicity
# Sequence of Receptor tyrosine-protein kinase erbB-2 (Homo sapiens) (P04626 whole entry, looked up): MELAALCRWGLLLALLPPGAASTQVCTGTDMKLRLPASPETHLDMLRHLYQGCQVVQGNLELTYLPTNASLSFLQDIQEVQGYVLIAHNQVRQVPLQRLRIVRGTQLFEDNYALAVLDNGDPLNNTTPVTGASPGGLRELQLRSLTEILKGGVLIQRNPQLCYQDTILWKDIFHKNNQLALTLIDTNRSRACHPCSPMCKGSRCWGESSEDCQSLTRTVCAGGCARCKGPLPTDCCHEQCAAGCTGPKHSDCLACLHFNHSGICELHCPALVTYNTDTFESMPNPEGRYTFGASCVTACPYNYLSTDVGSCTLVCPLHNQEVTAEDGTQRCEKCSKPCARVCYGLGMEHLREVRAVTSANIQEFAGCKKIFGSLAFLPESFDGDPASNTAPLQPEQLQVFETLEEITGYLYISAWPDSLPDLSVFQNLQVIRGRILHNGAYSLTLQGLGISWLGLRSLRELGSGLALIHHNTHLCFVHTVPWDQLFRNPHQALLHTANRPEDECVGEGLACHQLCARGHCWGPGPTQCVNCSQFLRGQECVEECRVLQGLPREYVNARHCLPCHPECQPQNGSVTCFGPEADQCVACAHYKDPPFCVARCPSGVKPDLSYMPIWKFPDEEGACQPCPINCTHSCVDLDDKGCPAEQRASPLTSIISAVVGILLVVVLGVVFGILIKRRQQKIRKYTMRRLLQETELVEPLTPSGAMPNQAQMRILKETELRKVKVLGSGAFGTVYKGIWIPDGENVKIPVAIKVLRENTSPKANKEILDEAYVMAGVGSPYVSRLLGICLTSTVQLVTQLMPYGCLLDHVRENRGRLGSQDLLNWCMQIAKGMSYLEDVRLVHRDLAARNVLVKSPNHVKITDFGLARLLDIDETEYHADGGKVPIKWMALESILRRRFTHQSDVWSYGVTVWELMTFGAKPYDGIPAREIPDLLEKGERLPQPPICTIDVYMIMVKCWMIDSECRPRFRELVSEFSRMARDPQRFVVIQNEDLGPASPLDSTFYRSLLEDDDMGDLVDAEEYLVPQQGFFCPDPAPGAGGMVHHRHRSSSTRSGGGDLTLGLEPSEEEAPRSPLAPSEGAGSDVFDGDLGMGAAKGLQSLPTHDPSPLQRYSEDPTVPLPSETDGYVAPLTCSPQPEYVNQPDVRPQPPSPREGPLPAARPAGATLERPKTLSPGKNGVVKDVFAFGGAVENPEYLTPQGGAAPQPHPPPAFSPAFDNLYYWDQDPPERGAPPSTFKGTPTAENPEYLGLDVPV
SMILES,viability [1] [%],Her2 level [2],viability [3],viability [4],viability [5],differential viability (reversal) ([6]; H69AR cells + 2 uM doxorubicin),"viability [6, 9] [%]","viability [6, 10] [%]",inhibition [7],inhibition [8]
CCCCc1nccn1CCn1ccnc1CCCC,87,85.5% (inactive),87% (inactive),97% (inactive),85.8% (inactive),-0.88% (inactive),86.7,85.8,-3.47% (inactive),1.61% (inactive)
CCCCN(CC)CCCNC(=O)CS(=O)(=O)Cc1nc(-c2cccc(OC)c2)oc1C,92,112% (inactive),92% (inactive),80.1% (inactive),97.2% (inactive),10.4% (inactive),86.7,97.2,0.66% (inactive),-11.3% (inactive)
O=C(O)C1C2CCC(O2)C1C(=O)NCCC1=CCCCC1 (stereo not given),78.5,118% (inactive),78.5% (inactive),34.2% (inactive),57.8% (inactive),-9.07% (inactive),66.8,57.8,0% (inactive),0.5% (inactive)
Cc1cc(OCC(=O)Nc2ccc3oc(-c4ccncc4)nc3c2)ccc1Cl,92.5,121% (inactive),92.5% (inactive),68% (inactive),60.1% (inactive),1.31% (inactive),58.7,60.1,3.95% (inactive),8.85% (inactive)
Cc1ccc(C)c(S(=O)(=O)NCc2cccnc2)c1,92,87.5% (inactive),92% (inactive),108% (inactive),92.8% (inactive),1.22% (inactive),91.5,92.8,-5.33% (inactive),-6.19% (inactive)
Cc1cc(C)c2c(n1)sc1c(N3CCOCC3)ncnc12,91,90% (inactive),91% (inactive),25.4% (active),76.6% (inactive),0.885% (inactive),75.7,76.6,-6.35% (inactive),0.67% (inactive)
CCNS(=O)(=O)c1ccc(S(=O)(=O)N(Cc2ccccn2)C2CCCCC2)cc1,102,87% (inactive),102% (inactive),109% (inactive),88.9% (inactive),13.6% (inactive),75.3,88.9,-8.92% (inactive),-5.17% (inactive)
O=C(Cn1nnc(-c2ccc(CN3CCOCC3)cc2)n1)NC1CCCCC1,108,104% (inactive),108% (inactive),106% (inactive),101% (inactive),4.09% (inactive),97.1,101,-5.73% (inactive),3.28% (inactive)
COc1cc(OC)c(C(=O)Nc2ccc(N(C)C)cc2)cc1OC,111,84.5% (inactive),111% (inactive),103% (inactive),89% (inactive),-4.37% (inactive),93.4,89,-1.84% (inactive),-1.9% (inactive)
S=C(c1cccs1)N1CCCC1,90.5,110% (inactive),90.5% (inactive),96.7% (inactive),100% (inactive),11.2% (inactive),89.3,100,0.52% (inactive),-8.52% (inactive)
O=C(O)CCCNS(=O)(=O)c1ccc(NCc2ccccc2)c(C(=O)O)c1,87,94% (inactive),87% (inactive),92.3% (inactive),93% (inactive),1.6% (inactive),91.4,93,-6.89% (inactive),0.83% (inactive)
O=C(CCCn1c(=S)[nH]c2ccccc2c1=O)N1CCCCC1,86,108% (inactive),86% (inactive),87.1% (inactive),96.8% (inactive),6.58% (inactive),90.2,96.8,-2.63% (inactive),-8.1% (inactive)
COc1ccc(C)cc1S(=O)(=O)N(C)CC(=O)Nc1ccc2c(c1)OCCO2,92,92% (inactive),92% (inactive),107% (inactive),89.1% (inactive),5.96% (inactive),83.2,89.1,-5.33% (inactive),-12.5% (inactive)
O=C1CC(c2cccc(Cl)c2)CC(O)=C1C=NCCCO (stereo not given),102,90.5% (inactive),102% (inactive),83.7% (inactive),103% (inactive),4.62% (inactive),98.1,103,-6.27% (inactive),-0.33% (inactive)

# Source: PubChem BioAssay
